Here are results for twelve compounds from ChEMBL document CHEMBL4616631, “Design, synthesis and evaluation of phthalide alkyl tertiary amine derivatives as promising acetylcholinesterase inhibitors with high potency and selectivity against Alzheimer's disease” (Bioorg Med Chem, 2020).

A short description of series [1]: Antioxidant activity assessed as trolox equivalent of AAPH-induced radical scavenging activity at 5 uM preincubated for 15 mins followed by AAPH addition measured every min for 90 mins by ORAC-FL assay. In kind it is functional. A digest of the protocol:
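ORAC-FL in 75 mM phosphate buffer, pH 7.4. Sample at 5 µM was preincubated with fluorescein (150 nM final) for 15 min at 37 °C, then AAPH was added (12 mM final). Fluorescence (ex 485/em 535 nm) was read every minute for 90 min. […] Triplicate, at least three independent assays.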

The target in series [2] is T1, Amine oxidase [flavin-containing] A (Homo sapiens, UniProt P21397).
T1 sequence (P21397 whole entry): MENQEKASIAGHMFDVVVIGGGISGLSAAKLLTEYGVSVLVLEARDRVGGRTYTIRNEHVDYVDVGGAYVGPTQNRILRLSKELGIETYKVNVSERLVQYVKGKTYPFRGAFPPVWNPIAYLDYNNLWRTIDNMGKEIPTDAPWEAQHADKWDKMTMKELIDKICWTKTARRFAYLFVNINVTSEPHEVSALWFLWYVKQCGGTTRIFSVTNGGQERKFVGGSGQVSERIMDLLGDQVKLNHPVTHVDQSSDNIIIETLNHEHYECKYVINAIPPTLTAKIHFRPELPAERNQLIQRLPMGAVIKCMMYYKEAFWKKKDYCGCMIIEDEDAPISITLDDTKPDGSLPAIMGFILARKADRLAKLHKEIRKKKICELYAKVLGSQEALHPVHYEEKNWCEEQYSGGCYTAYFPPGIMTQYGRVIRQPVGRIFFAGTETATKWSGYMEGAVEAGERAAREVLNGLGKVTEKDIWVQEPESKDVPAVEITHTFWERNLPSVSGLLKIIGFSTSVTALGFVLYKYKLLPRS
The series can be described thus: Inhibition of recombinant human MAO-A expressed in baculovirus infected BTI insect cells at 10 uM using kynuramine as substrate measured after 30 mins by fluorescence based assay relative to control. The note with it: 0.5 h. Put shortly: (§1)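 Recombinant human MAO-A or MAO-B (7.5 µg/mL) in 100 mM potassium phosphate, pH 7.4, with 20.2 mM KCl and DMSO below 4%. Kynuramine was 45 µM for MAO-A and 30 µM for MAO-B. Incubation 30 min at 37 °C, stopped with NaOH and water, then centrifuged. Supernatant fluorescence ex 310/em 400 nm. Triplicate.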

The target of series [3] is Acetylcholinesterase (Electrophorus electricus, UniProt O42275). The series can be described thus: Inhibition of Electrophorus electricus AChE using […] as substrate incubated for 15 mins by Ellman's method. In general terms: DTNB colorimetry detects thiols as they appear.
In series [4] the target is Amyloid-beta precursor protein (Homo sapiens) (UniProt P05067). The series can be described thus: Inhibition of HFIP-pretreated self-induced amyloid beta (1 to 42) (unknown origin) aggregation at 25 uM measured after 24 hrs by ThT fluorescence assay relative to control. Put shortly:
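Aβ1-42 was pretreated in HFIP for 24 h at room temperature, dried, and dissolved in DMSO to a 200 µM stock. Aβ (25 µM) was incubated with compound (25 µM) at 37 °C for 24 h. ThT was added at 5 µM in glycine-NaOH, pH 8.5. Fluorescence ex 446/em 490 nm, background-subtracted; inhibition = (1−IFi/IFc)×100. Triplicate.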

Series [5] has as its target T2, Amine oxidase [flavin-containing] B (Homo sapiens, UniProt P27338).
T2 sequence (P27338 whole entry): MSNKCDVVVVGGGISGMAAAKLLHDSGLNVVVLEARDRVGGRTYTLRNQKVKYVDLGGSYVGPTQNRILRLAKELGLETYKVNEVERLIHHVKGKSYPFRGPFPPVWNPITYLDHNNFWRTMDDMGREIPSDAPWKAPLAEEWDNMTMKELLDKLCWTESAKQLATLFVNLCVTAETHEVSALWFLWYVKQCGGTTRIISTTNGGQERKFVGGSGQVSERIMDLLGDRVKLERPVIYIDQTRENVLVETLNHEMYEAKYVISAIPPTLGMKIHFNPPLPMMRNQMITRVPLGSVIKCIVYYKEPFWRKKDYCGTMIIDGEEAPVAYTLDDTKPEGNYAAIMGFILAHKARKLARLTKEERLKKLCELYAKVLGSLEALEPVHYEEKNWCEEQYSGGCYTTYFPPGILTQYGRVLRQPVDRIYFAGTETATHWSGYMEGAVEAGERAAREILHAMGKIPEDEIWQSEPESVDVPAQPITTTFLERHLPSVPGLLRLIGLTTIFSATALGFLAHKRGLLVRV
The series can be described thus: Inhibition of recombinant human MAO-B expressed in baculovirus infected BTI insect cells at 10 uM using kynuramine as substrate measured after 30 mins by fluorescence based assay relative to control. The note with it: 0.5 h. A digest of the protocol: as §1

Series [6] concerns the target Butyrylcholinesterase (BuChE) (Rattus norvegicus, UniProt Q9JKC1). The series can be described thus: Inhibition of BuChE in rat serum at 50 uM using S-butylthiocholine iodide as substrate by Ellman's method relative to control. In kind it is cell-free. The note with it: probe S-butylthiocholine iodide. Put shortly: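 Rat serum (25%) as BuChE source, S-butylthiocholine iodide 1 mM, DTNB 0.2%, in 0.1 mM phosphate buffer pH 7.4, 37 °C 15 min (modified Ellman); absorbance change at 405 nm. Three independent experiments, each in triplicate.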

One may read the inhibition as the relative decrease from the control value, in per cent. For orientation: IC50 means the concentration that inhibits the measured activity by half.

Sequence of Amyloid-beta precursor protein (Homo sapiens) (P05067 whole entry): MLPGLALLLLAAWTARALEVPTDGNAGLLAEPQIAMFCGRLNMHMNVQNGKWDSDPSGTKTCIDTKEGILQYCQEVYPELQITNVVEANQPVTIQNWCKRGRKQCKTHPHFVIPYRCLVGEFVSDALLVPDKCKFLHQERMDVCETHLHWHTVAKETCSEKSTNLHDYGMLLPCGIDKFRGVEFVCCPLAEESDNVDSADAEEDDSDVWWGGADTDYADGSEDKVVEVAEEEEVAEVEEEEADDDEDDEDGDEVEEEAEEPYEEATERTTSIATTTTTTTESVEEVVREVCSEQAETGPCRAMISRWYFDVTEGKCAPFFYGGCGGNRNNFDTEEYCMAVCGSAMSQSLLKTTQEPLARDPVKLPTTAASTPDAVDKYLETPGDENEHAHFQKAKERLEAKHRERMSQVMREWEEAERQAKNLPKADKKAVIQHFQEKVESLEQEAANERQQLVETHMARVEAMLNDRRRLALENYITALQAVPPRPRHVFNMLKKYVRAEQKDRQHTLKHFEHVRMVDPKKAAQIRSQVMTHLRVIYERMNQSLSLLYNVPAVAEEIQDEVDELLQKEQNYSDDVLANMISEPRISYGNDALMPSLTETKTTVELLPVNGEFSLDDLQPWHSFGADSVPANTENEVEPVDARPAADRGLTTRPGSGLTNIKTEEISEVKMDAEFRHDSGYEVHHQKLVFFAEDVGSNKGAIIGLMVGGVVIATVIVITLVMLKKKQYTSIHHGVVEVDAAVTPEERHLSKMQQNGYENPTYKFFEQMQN
Sequence of Butyrylcholinesterase (BuChE) (Q9JKC1 whole entry): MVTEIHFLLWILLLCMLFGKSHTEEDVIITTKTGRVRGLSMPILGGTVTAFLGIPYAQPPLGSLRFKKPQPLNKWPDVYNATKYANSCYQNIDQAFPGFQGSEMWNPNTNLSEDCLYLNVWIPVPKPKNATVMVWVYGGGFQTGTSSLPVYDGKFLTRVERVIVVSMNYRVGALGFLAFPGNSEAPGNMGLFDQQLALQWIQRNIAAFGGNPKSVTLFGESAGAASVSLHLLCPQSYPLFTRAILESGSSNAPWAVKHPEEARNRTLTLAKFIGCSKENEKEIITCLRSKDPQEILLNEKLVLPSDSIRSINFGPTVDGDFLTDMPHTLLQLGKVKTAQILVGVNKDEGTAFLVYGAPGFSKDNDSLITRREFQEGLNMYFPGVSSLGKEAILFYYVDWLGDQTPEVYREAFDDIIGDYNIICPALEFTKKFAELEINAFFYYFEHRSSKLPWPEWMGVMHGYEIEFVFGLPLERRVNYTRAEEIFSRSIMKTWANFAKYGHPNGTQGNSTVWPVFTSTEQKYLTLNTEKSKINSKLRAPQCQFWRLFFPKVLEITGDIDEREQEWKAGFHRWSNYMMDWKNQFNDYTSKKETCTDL
Sequence of Acetylcholinesterase (O42275 whole entry): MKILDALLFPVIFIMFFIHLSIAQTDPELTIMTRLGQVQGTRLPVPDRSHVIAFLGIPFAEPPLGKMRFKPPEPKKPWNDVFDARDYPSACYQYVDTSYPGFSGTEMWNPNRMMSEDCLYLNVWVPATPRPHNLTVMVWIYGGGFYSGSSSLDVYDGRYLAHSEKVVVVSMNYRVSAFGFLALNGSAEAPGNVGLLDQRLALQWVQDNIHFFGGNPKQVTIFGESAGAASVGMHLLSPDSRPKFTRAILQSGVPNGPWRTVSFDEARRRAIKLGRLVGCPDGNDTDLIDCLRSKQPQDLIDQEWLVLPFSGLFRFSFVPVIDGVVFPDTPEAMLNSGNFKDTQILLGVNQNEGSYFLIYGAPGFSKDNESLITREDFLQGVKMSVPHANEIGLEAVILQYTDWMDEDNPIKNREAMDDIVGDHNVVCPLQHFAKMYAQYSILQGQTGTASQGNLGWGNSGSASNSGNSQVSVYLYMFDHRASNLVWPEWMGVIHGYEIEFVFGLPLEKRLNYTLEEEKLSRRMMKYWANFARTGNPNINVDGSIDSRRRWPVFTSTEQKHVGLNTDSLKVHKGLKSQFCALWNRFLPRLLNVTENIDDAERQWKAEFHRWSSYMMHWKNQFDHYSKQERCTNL

As for `CCN(CCC/C=C1/OC(=O)c2cc(OC)c(OC)cc21)Cc1ccccc1OC`, the Activity in series [1] was 0.53 µMequiv/µM. For the same compound, the inhibition at 10 µM in series [2] came out at 27.1%; in series [5] it was 4.8%. Moreover, half-maximal inhibition in series [3] (IC50) was put at 800 nM. Further, the inhibition in series [4] amounted to 19%. In series [6], this compound had an inhibition at 50 µM of 19.1%.

Consider `COc1cc2c(cc1OC)/C(=C/CCCN(C)Cc1ccccc1)OC2=O`, for which, in series [1], the Activity came to 0.32 µMequiv/µM. The inhibition at 10 µM was 10.9% in series [2] and 11.9% in series [5]. This compound displayed an IC50 in series [3] of 340 nM. In addition, in series [4], the inhibition was 11.7%. Also, the inhibition at 50 µM in series [6] was 12.2%.

In the case of `CCN(CC)CCCCC1OC(=O)c2cc(OC)c(OC)cc21` (configuration not stated), in series [1], the Activity was found to be 0.31 µMequiv/µM. Further, the inhibition at 10 µM came to 2.45% in series [2] and 21.5% in series [5]. In series [3], this compound showed a half-maximal inhibitory concentration (IC50) of 14700 nM. Besides, the inhibition in series [4] came out at 15%. Further, the inhibition at 50 µM in series [6] was determined as 5.1%.

As to `CCN(CCC/C=C1/OC(=O)c2cc(OC)c(OC)cc21)Cc1ccccc1N(C)C`, the Activity in series [1] is 1.07 µMequiv/µM. In addition, the inhibition at 10 µM in series [2] was 30%; in series [5], 2.1%. In series [3], this compound had a concentration for half-maximal inhibition (IC50) of 350 nM. Further, the inhibition in series [4] came to 8.2%. Moreover, at 50 µM the inhibition in series [6] was 43.1%.

With `CCN(CCCCC1OC(=O)c2cc(OC)c(OC)cc21)Cc1ccccc1` (configuration not stated), in series [1], the Activity is 0.23 µMequiv/µM. In addition, the inhibition at 10 µM in series [2] was 7.1%; in series [5], 5.51%. In series [3], this compound came in with a half-maximal inhibitory concentration (IC50) of 580 nM. For the same compound, the inhibition in series [4] was found to be 15.6%. This compound registered an inhibition at 50 µM in series [6] of 23.1%.

For the compound `COc1ccccc1CN(C)CCCCC1OC(=O)c2cc(OC)c(OC)cc21` (configuration not stated), the Activity in series [1] amounted to 0.27 µMequiv/µM. Besides, the inhibition at 10 µM in series [2] amounted to 0.25%; in series [5], 5.7%. Besides, 490 nM corresponded to half-maximal inhibition in series [3] (IC50). Moreover, the inhibition in series [4] worked out at 14.4%. Besides, the inhibition at 50 µM in series [6] turned out to be 21.7%.

As to `COc1cc2c(cc1OC)/C(=C\CCCN1CCCCC1)OC2=O`, the Activity in series [1] amounted to 0.32 µMequiv/µM. Further, the inhibition at 10 µM in series [2] is 1.52%; in series [5], 38.8%. The same compound yielded a half-inhibitory concentration (IC50) in series [3] of 440 nM. Moreover, the inhibition in series [4] came to 11.3%. This compound also displayed an inhibition at 50 µM in series [6] of 26.9%.

Turning to `CCN(CCCCC1OC(=O)c2cc(OC)c(OC)cc21)Cc1ccc(N(C)C)cc1` (configuration not stated), the Activity in series [1] came to 2.59 µMequiv/µM. The inhibition at 10 µM was determined as 12.1% in series [2] and 9.47% in series [5]. The compound also returned an IC50 in series [3] of 24900 nM. The inhibition in series [4] is less than 5%. In addition, 50 µM produced 6.2% inhibition in series [6].

As for `CCN(CCCCC1OC(=O)c2cc(OC)c(OC)cc21)Cc1ccccc1OC` (configuration not stated), the Activity in series [1] turned out to be 0.74 µMequiv/µM. The inhibition at 10 µM came to 27.8% in series [2] and 10.4% in series [5]. Further, in series [3], the half-maximal inhibitory concentration (IC50) turned out to be 370 nM. In addition, in series [4], the inhibition stood at 13.8%. In series [6], this compound yielded an inhibition at 50 µM of 29.8%.

For the compound `COc1cc2c(cc1OC)/C(=C\CCCN(C)Cc1ccccc1)OC2=O`, the Activity in series [1] came to 0.49 µMequiv/µM. Besides, the inhibition at 10 µM in series [2] is 17.9%; in series [5], 1.09%. Moreover, in series [3], half-maximal inhibition (IC50) required 640 nM. Further, in series [4], the inhibition stood at 8.6%. Further, in series [6], the inhibition at 50 µM came to 27.3%.

For `CCN(CCCCC1OC(=O)c2cc(OC)c(OC)cc21)Cc1ccccc1N(C)C` (configuration not stated), in series [1], the Activity turned out to be 0.43 µMequiv/µM. The inhibition at 10 µM in series [2] worked out at 17.8%; in series [5] it was 15%. Moreover, the IC50 in series [3] turned out to be 260 nM. The inhibition in series [4] amounted to 15.3%. Besides, testing at 50 µM in series [6] gave an inhibition of 44.8%.

For the compound `CCN(CCC/C=C1\OC(=O)c2cc(OC)c(OC)cc21)Cc1ccc(N(C)C)cc1`, the Activity in series [1] came to 2.75 µMequiv/µM. The inhibition at 10 µM in series [2] came out at 12.9%; in series [5] it was 8.86%. The compound also yielded an IC50 in series [3] of 23400 nM. Besides, the inhibition in series [4] worked out at 22%. Moreover, the inhibition at 50 µM in series [6] was found to be 13.6%.
